Experimental data from different studies.
Protocols differ between the studies behind these lines.
KIT D816V: Mast/stem cell growth factor receptor Kit (KIT, Homo sapiens, UniProt P10721, D816V)
KIT: Mast/stem cell growth factor receptor Kit (KIT, Homo sapiens, UniProt P10721)
KIT T670I/V559D: Mast/stem cell growth factor receptor Kit (KIT, Homo sapiens, UniProt P10721, T670I/V559D)
KIT D816H: Mast/stem cell growth factor receptor Kit (KIT, Homo sapiens, UniProt P10721, D816H)

Compound	target	effect on	action	technique	concentration	quantity	result
Nc1ncnc2occ(-c3ccc(NC(=O)Nc4cc(C(F)(F)F)ccc4F)cc3)c12	KIT D816V	cell-free assay	inhibitor	–	20 µM	remaining signal	0%
O=C(c1cc2cc(O)ccc2[nH]1)c1cc2cc(O)ccc2[nH]1	KIT	cell-free assay	–	–	0.5 µM	remaining signal	45.6%
C[C@H](NC(=O)c1cnc2n1[C@](C)(Cc1ccc(C#N)cc1)C(=O)N2c1cc(Cl)c(F)c(Cl)c1)C(=O)NC1(c2ccccn2)CC1	KIT D816V	cell-free assay	–	competition with immobilised ligand	1 µM	remaining binding	100%
F[C@@H]1CCN(c2nccc(-c3cnn4ncccc34)n2)C1	KIT	binding	–	–	1 µM	remaining binding	91%
COc1cc(-c2cc(-c3ccc(N4CCNCC4)cc3)cnc2N)cc(OC)c1OC	Mast/stem cell growth factor receptor Kit (KIT, Homo sapiens, UniProt P10721, V560G)	enzyme activity	inhibitor	–	0.1 µM	inhibition	4%
Cc1ccc(NC(=O)c2ccc(CN3CCN(C)CC3)cc2)cc1Nc1nc(-c2cccnc2)cs1	KIT	cell-free assay	–	–	0.5 µM	remaining signal	41.3%
CC(=O)N1CCC(c2ccc(C(=O)NC(=N)N)cc2C(F)(F)F)CC1	KIT T670I/V559D	cell-free assay	–	competition with immobilised ligand	1 µM	remaining binding	100%
CC/C(=N\NC(=O)NCc1cccc(O)c1)c1ccc(O)c(C)c1O	Mast/stem cell growth factor receptor Kit (KIT, Homo sapiens, UniProt P10721, D816E)	enzyme activity	inhibitor	–	0.1 µM	inhibition	0.8%
O=C(CSc1nc2nccnc2c(=O)n1CCc1ccccc1)Nc1nccs1	KIT	enzyme activity	inhibitor	–	10 µM	inhibition	-4%
CN(C)c1nccc(-c2cnn3ncccc23)n1	KIT T670I/V559D	binding	–	–	1 µM	remaining binding	100%
COc1cc2ncnc(N3CCN(C(=O)Nc4ccc(Oc5ccccc5)cc4)CC3)c2cc1OC	KIT	cell-free assay	–	–	0.5 µM	remaining signal	48.2%
C[C@H]1CCN(c2nccc(-c3cnn4ncccc34)n2)C1	KIT	binding	–	–	1 µM	remaining binding	96%
O=C(O)[C@@H]1[C@@H](Cn2nnc3ccccc3c2=O)CC[C@H]1C(=O)c1ccc(OCCC2CCOCC2)cc1	KIT D816V	cell-free assay	–	competition with immobilised ligand	1 µM	remaining binding	98%
CCCOc1ccc(OC)c(F)c1C(=O)c1ccc(C(=O)N[C@@H]2CNC[C@H]2NC(=O)c2ccc3[nH]ncc3c2)cc1	KIT D816H	enzyme activity	inhibitor	–	10 µM	remaining activity	14%
CCS(=O)(=O)c1cc2cc(C[C@@](O)(CC(C)(C)c3ccc(F)cc3C(N)=O)C(F)(F)F)[nH]c2cn1	KIT D816H	cell-free assay	–	competition with immobilised ligand	1 µM	remaining binding	51%
Cc1ccc(C(=O)NCc2ccsc2)cc1C#Cc1cn(C(C)C)c2ncnc(N)c12	KIT D816V	enzyme activity	inhibitor	–	1 µM	activity vs control	76%
CN(C(=O)c1ccccc1)c1cc(N(C)c2ccc3c(c2)CCc2ccc(C(=O)NCCN4CCOCC4)cc2C3=O)ccc1F	KIT T670I/V559D	cell-free assay	–	competition with immobilised ligand	1 µM	remaining binding	99%
N[C@H]1CCN(c2nccc(-c3cnn4ncccc34)n2)C1	Mast/stem cell growth factor receptor Kit (KIT, Homo sapiens, UniProt P10721, A829P)	binding	–	–	1 µM	remaining binding	100%
O=C(Nc1ccc(Oc2ccc(F)cc2)cc1)N1CCc2ncccc2[C@H]1c1ccc(F)cc1	KIT	cell-free assay	–	competition with immobilised ligand	1 µM	remaining binding	97%
CC1CCCN1c1nccc(-c2cnn3ncccc23)n1 (stereo not drawn)	KIT	binding	–	–	1 µM	remaining binding	100%
Cc1cc(NC(=O)c2cccc3cc(-c4cccc5[nH]nc(N)c45)ccc23)ccc1F	KIT	enzyme activity	inhibitor	–	0.1 µM	activity vs control	95%
